Data published in the RNAGym collection of RNA variant scans (doi:10.1101/gad.245936.114).
This sample holds only a part of the variants without activity.

B1: tRNA (parent)
chain: CUCUCGGUAGCCAAGUUGGUUUAAGGCGCAAGACUUUAAUUUAUCACUACGAAAUCUUGAGAUCGGGCGUUCGACUCGCCCCCGGGAGAUUUUUUCCUCGAGCAA

Variants of: B1
Test: nonsense suppression (GFP-seq) (ratio to wild type); higher = more function; SUP4oc tRNA, yeast GFP reporter sort-seq
Procedure, shortened: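 Sorted GFP/RFP bins of yeast were each Illumina-sequenced with a phred ≥30 cutoff; the cells held a genome-integrated ochre-suppressor tRNA variant from a library with ~3% random mutations, a galactose-driven GFP ochre reporter, and RFP. Culture was in raffinose/galactose medium containing 80 mg/L adenine. Nonsense suppression, termed GFPSEQ, is the median GFP/RFP of the bins weighted by each variant's estimated cell share per bin, relative to the unmutated parent tRNA, for variants reaching ≥100 reads and ≥30 cells.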
For CUCUCGGUAGCCAUGUUGGUUUAAGGCGCAAGACUUUAAUUUAUCACUACGAAAUCUUGAGAUCGGGCGUUCGACUCGCCCCCGUGAUAUUUUUUCCUCGAGCAA, the nonsense suppression was ≤ 0.026. In the case of CUCUCGGUAGCCAUGUUGGUUUAAUGCGCCAGACUUUAAUUUAUCACUACGAAAUCUUGAGAUCCGGCGUUCGACUCGCCCCCGGGAGAUUUUUUCCUCGAGCAA, the nonsense suppression is reported as ≤ 0.026. With CUCUCGGUAGCCAAAUUGGUCUAAGGCGCAAGAGGUUAAUUUAUCACUACGAAAUCUAGAGAUCGGGCGUUCGACUCGCCCCCGGGAGAUUUUUUCCUCGAGCAA the nonsense suppression was ≤ 0.026. With CUCUCGGUAGCCAUGCUGGUUUAAGGCGCAAGACUUUAAUUUAUCACUACGAAAUCUAGAUAUCGGGCGUUUGACUCGCCCCCGGGAGAUUUUUUCCUCGAGCAA the nonsense suppression was ≤ 0.026. With CUCUCGGUAGCCAUGUUGGUUUAACGUGCAAGACUUUAAUUUAUCACUACGAAAUCUUGAGAUCGGGCGUUCGACUCGCCCCCGGGAGAUUUUUUCCUCGAGCAA the nonsense suppression was ≤ 0.026. In the case of CUCUCGGUAGCCAAAUUGGUUUAAGGCGCAAGACUUUAAUUUAUCACUACGAAAUCUUGAGAUCGGGCGUUCGACUCGCUCCCGGGAGAUUUUUUCCUCGAGCAA, the nonsense suppression is reported as 0.167. In the case of CUCUCGGUAGCCAUGUUUGUUUUAGGGGCAAGACUUUAAUUUAUCACUACGAAAUCUUGAGAUCGGGCGUUCGACUCGCCCCCGGGAGAUUUUUUCCUCGAGCAA, the nonsense suppression is reported as ≤ 0.026. For CUCUCGGUAGCCAAAUUGGUUUAAGGCGCAAGACUUUAAUUUAUCACUACGAAAUCUUGAGAGCGGGCGUUCGAGUCGCCCCCGGGAGAUUUUUUCCUCGAGCAA, the nonsense suppression was ≤ 0.026. In the case of CUCUCGGUAGCCAAAUUGGUUUAAGGCGCAAGACUUUAAUUUAUCACUACGAAAUCUUGAGAUCAGGCGUUCGACUCGCCCCCGGGAGAUUUUUUCCUCGAGCAA, the nonsense suppression is reported as ≤ 0.026. In the case of CUCUCGGUAGCCAUGUUGGUUUAAGGCGCAAGACUUUAAUUUAUCACUACGAAAUCUUGAGAUCGGGCGUUCGACUCGCCCCCAGGAGAUUUUUUCCUCGAGCAA, the nonsense suppression is reported as ≤ 0.026. Work on CUCUCGGUAGCCAAAUUGGGUUAAGGCGCAAGACUUUAAUUUAUCACUACGAAAUCUUGAGAUCGGGCGUUCGACUCGCCCCCGGGAGAUUUUUUCCUCGAGCAA yielded a nonsense suppression of 0.189. CUCUCGGUAGCCAAAUUGGUUUAAGGCGCAAGACUUUAAUUUAUCACUACGAAAUCUUGAGAUCGGGCGUUCGACUCACCCCCGGGAGAUUUUUUCCUCGAGCAA showed a nonsense suppression of 0.0278. In the case of CUCUCGGUAGCCAAAUUGGUUUAAGGCGCAAGACUUUAAUUUAUCACUACGAAAUCUUGAGAUCGGGUGUUCGACUCGCCCCCGGGAGAUUUUUUCCUCGAGCAA, the nonsense suppression is reported as 0.0272. CUCUCGGUAGCCAAAUUGGUUUAAGGCACAAGACUUUAAUUUAUCACUACGAAAUCUUGAGAUCGGGCGUUCGAAUCGCCCCCGGGAGAUUUUUUCCUCGAGCAA showed a nonsense suppression of 0.24. With CUCUCGGUAGCCAAAUUGGUUUAAGGCGCAAGACUUUAAUUUAUCACUACGAAAUCUUGAGAUCGGGCGUUCGACUCGCCCCCGGGAGAUUUUUUCCUCGAGCAA the nonsense suppression was 0.188. Variant CUCUCGGUAGCCAAAUUGGUUUACGGCGCAAGACUUUAAUUUAUCACUACGAAAUCUUGAGAUCGGGCGUUCGACUCGCCCCCGGGAGAUUUUUUCCUCGAGCAA has a nonsense suppression of 0.0467. For CUCUCGGUAGCCAACUUUGUUUAAGGCGCAAGACUUUAAUUUAUCACUACGAAAUCUUGAGAUCGGGCGUUCGACGCGCCCCCGGGGGAUUUUUUCCUCGAGCAA, the nonsense suppression was ≤ 0.026. With CUCUCGGUAGCCAUGUUGGUUUAAGGCGCAAGACUUUAAUUUAUCACUACGAAAUCUUGAGAUCGAGCGUUCGACUCGCCCCCGGGAGAUUUUUUCCUCGAGCAA the nonsense suppression was ≤ 0.026. In the case of CUCUCGGUAGCCAACUUGGUUUAAGGCGCAAGACUUUAAUUUAUCACUACGAAAUCUUGAGAUCGGGCGUUCGACUCGCCCCCGGGUGAUUUUUUCCUCGAGCAA, the nonsense suppression is reported as ≤ 0.026. CUCUCGGUAGCCAUGUUGGUUUAAGGCGCAAGACUUUAAUUUAUCACUACGAAAUCUUGAGAACGGGCGUUCGACUCGCCCCCGGGAGAUUUUUUCCUCGAGCAA gave a nonsense suppression of 0.0439. For CUCUCGGUAGCCAUGUUGGUUUAAGGCGCAAGACUUUAAUUUAUCACUACGAAAUCUUGAAAUCGGGCGUUCGACUCGCCCCCGGGAGAUUUUUUCCUCGAGCAA, the nonsense suppression was 0.0341. With CUCUCGGUAGCCAUGUUGGCUUAGGGCGCAAGACUUUAAUUUAUCACUACGAAAUCUUGAGAUCGGGCGUUCGAGUCGCCCCCGGGAGAUUUUUUCCUCGAGCAA the nonsense suppression was ≤ 0.026. For CUCUCGGUAGCCAAAUUGGUCUAAGGCGCAAGACUUUAAUUUAUCACUACGAAAUCUUGAGAUCGGGCGUUCGACUCGCCCACGGGAGAUUUUUUCCUCGAGCAA, the nonsense suppression was ≤ 0.026. With CUCUCGGUAGCCAAAUUGGUUUAAGGCGCAAGACUUUAAUUUAUCACUACGAAAUCUUGACAUCGGGCGUUCGACUCGCCCCCGGGAGAUUUUUUCCUCGAGCAA the nonsense suppression was 0.034. For CUCUCGGUAGCCAUGUUGGUUUAAGGCGCAAGACUUUAAUUUAUCACUACGAAAUCUUGAGAUCGGGCGUACGACUCGCCCCCGGGAGAUUUUUUCCUCGAGCAA, the nonsense suppression was ≤ 0.026. For CUCUCGGUAGCCAUGUUGGUUUAAGGCGCAAGACUUUAAUUUAUCACUACGAAAUCGUGAGAUCGGGCGUUCGACUCGCCCCCGGGAGAUUUUUUCCUCGAGCAA, the nonsense suppression was ≤ 0.026. For CUCUCGGUAGCCAACUUGGUUUAAGGCGCAAGACUUUAAUUUAUCACUACGAAAUAUUGAGAUCGGGCGUUCGACUCGCCCCCGGGAGAUUUUUUCCUCGAGCAA, the nonsense suppression was ≤ 0.026.
